{"data": "Measured values from different studies", "FLT3 D835V": "Receptor-type tyrosine-protein kinase FLT3 (FLT3, Homo sapiens, UniProt P36888, D835V)", "FLT3 R834Q": "Receptor-type tyrosine-protein kinase FLT3 (FLT3, Homo sapiens, UniProt P36888, R834Q)", "FLT3 autoinhibited": "Receptor-type tyrosine-protein kinase FLT3, autoinhibited (FLT3, Homo sapiens, UniProt P36888)", "FLT3": "Receptor-type tyrosine-protein kinase FLT3 (FLT3, Homo sapiens, UniProt P36888)", "FLT3 K663Q": "Receptor-type tyrosine-protein kinase FLT3 (FLT3, Homo sapiens, UniProt P36888, K663Q)", "FLT3 D835H": "Receptor-type tyrosine-protein kinase FLT3 (FLT3, Homo sapiens, UniProt P36888, D835H)", "note": "Each line is one published result; the experiments were not run side by side."}
{"Compound": "CCCOc1ccc([C@H]2[C@H](C(=O)O)[C@@H](c3ccc4c(c3)OCO4)CN2CC(=O)Nc2c(CC)cccc2CC)cc1", "target": "Receptor-type tyrosine-protein kinase FLT3 (FLT3, Homo sapiens, UniProt P36888, ITD)", "read-out": "cell-free assay", "method": "competition with immobilised ligand", "tested at": "1 µM", "remaining binding": "81%"}
{"Compound": "O=C(NCC1CCOCC1)c1n[nH]cc1NC(=O)c1c(F)cccc1F", "target": "FLT3 D835V", "read-out": "binding", "method": "competition with immobilised ligand", "tested at": "1 µM", "remaining binding": "100%"}
{"Compound": "Cc1c(C(=O)O)cc(-c2ccc(C3CCNCC3)cc2)c2ccc(-c3ccc(C(F)(F)F)cc3)cc12", "target": "FLT3 R834Q", "read-out": "binding", "method": "competition with immobilised ligand", "tested at": "1 µM", "remaining binding": "100%"}
{"Compound": "N[C@H]1CCN(c2nccc(-c3cnn4ncccc34)n2)C1", "target": "FLT3 R834Q", "read-out": "binding", "tested at": "1 µM", "remaining binding": "90%"}
{"Compound": "O=C1NC(c2ccccn2)Sc2ccccc21 (centres unmarked)", "target": "Receptor-type tyrosine-protein kinase FLT3 (FLT3, Homo sapiens, UniProt P36888, D835Y)", "read-out": "cell-free assay", "method": "competition with immobilised ligand", "tested at": "1 µM", "remaining binding": "86%"}
{"Compound": "C[C@@H]1CCN(c2nccc(-c3cnn4ncccc34)n2)C1", "target": "FLT3 D835V", "read-out": "binding", "tested at": "1 µM", "remaining binding": "51%"}
{"Compound": "CS(=O)(=O)N1CCCC(NC(=O)[C@H](CCC2CCCCC2)NC(=O)c2ccc(CNC(=O)c3cnc4ccccn34)cc2)C1 (some centres unmarked)", "target": "FLT3 autoinhibited", "read-out": "cell-free assay", "method": "competition with immobilised ligand", "tested at": "0.1 µM", "remaining binding": "93%"}
{"Compound": "C=CC(=O)N1CCC(C(=O)NCC(=O)N2CCN(c3nc(-c4cnc(N)nc4C(F)F)nc(N4CCOCC4)n3)CC2)CC1", "target": "FLT3", "read-out": "binding", "method": "competition with immobilised ligand", "tested at": "1 µM", "remaining binding": "91%"}
{"Compound": "c1cncc(-c2cccc(Nc3nccc(NC4CCCCC4)n3)c2)c1", "target": "FLT3 autoinhibited", "read-out": "binding", "method": "competition with immobilised ligand", "tested at": "10 µM", "remaining binding": "3.6%"}
{"Compound": "Cc1nc(N2CC[C@@H](O)C2)ncc1-c1cc(C(F)(F)F)cc2[nH]ncc12", "target": "FLT3 R834Q", "read-out": "binding", "method": "competition with immobilised ligand", "tested at": "1 µM", "remaining binding": "73%"}
{"Compound": "O=C(c1ccc(Nc2nccc(-c3cc4ccccc4s3)n2)cc1)N1CCC(N2CCCC2)CC1", "target": "FLT3", "read-out": "binding", "method": "competition with immobilised ligand", "tested at": "1 µM", "remaining binding": "44%"}
{"Compound": "Cc1c(NC(=O)c2cc(C(N)=O)nc3cc(F)ccc23)c(C(F)(F)F)nn1Cc1ccc(C(C)(C)C)cc1", "target": "FLT3", "read-out": "cell-free assay", "method": "competition with immobilised ligand", "tested at": "1 µM", "remaining binding": "100%"}
{"Compound": "COc1cnc(Nc2cccc(S(N)(=O)=O)c2)nc1N1CCN(c2ccccc2)C(=O)C1", "target": "FLT3 R834Q", "read-out": "binding", "method": "competition with immobilised ligand", "tested at": "1 µM", "remaining binding": "77%"}
{"Compound": "O=C(c1ccc(Nc2ncc(Cl)c(-c3ccc(Cl)s3)n2)cc1)N1CCC(N2CCCC2)CC1", "target": "FLT3 autoinhibited", "read-out": "binding", "method": "competition with immobilised ligand", "tested at": "1 µM", "remaining binding": "1.8%"}
{"Compound": "Cc1cnn2ncc(-c3ccnc(N(C)C)n3)c2c1", "target": "FLT3 autoinhibited", "read-out": "binding", "tested at": "1 µM", "remaining binding": "84%"}
{"Compound": "COc1ncc2cc3ccccc3nc2c1C#N", "target": "FLT3 K663Q", "read-out": "cell-free assay", "method": "competition with immobilised ligand", "tested at": "5 µM", "remaining binding": "97%"}
{"Compound": "Cc1cnc(Nc2ccc(C(=O)N3CCC(N4CCCC4)CC3)cc2)nc1-c1cc2ccccc2s1", "target": "FLT3 K663Q", "read-out": "binding", "method": "competition with immobilised ligand", "tested at": "1 µM", "remaining binding": "2.2%"}
{"Compound": "COc1ccnn2ncc(-c3ccnc(N(C)C)n3)c12", "target": "FLT3", "read-out": "binding", "tested at": "1 µM", "remaining binding": "100%"}
{"Compound": "O=C(c1ccc(Nc2ncc(Cl)c(-c3cc4ccccc4s3)n2)cc1)N1CCC(N2CCCC2)CC1", "target": "Receptor-type tyrosine-protein kinase FLT3 (FLT3, Homo sapiens, UniProt P36888, D835V/ITD)", "read-out": "binding", "method": "competition with immobilised ligand", "tested at": "1 µM", "remaining binding": "7.6%"}
{"Compound": "CN(C)c1nccc(-c2cnn3ncccc23)n1", "target": "FLT3 D835H", "read-out": "binding", "tested at": "1 µM", "remaining binding": "100%"}
{"Compound": "Nc1ncc2c(n1)-c1c([nH]c3ccc(C#CC4CC4)cc13)CCCC2", "target": "FLT3 autoinhibited", "read-out": "binding", "method": "competition with immobilised ligand", "tested at": "1 µM", "remaining binding": "82%"}
{"Compound": "CN(C)c1ncc(F)c(-c2cnn3ncccc23)n1", "target": "FLT3", "read-out": "binding", "tested at": "1 µM", "remaining binding": "100%"}
{"Compound": "O=C(NCc1ncc(C(F)(F)F)cc1Cl)c1ccc2c(c1)C1(CCS(=O)(=O)CC1)[C@H](C1CC1)N2S(=O)(=O)c1ccc(F)cc1", "target": "FLT3 D835H", "read-out": "cell-free assay", "method": "competition with immobilised ligand", "tested at": "1 µM", "remaining binding": "92%"}
